Measurements taken from ChEMBL document CHEMBL2157922, “Synthesis and antifungal activity of diverse C-2 pyridinyl and pyridinylvinyl substituted quinolines” (2012).
In brackets after ≈: the same amount, converted by molar mass.

What was measured:
Cryptococcus neoformans [1] = assay: Antifungal activity against Cryptococcus neoformans IM 972724 after 48 hrs by broth microdilution technique; type: functional; details: IM 972724, 48 h
How it was run: (§1)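 C. neoformans was tested by 96-well RPMI-1640 microdilution, with DMSO-matched growth and sterility control wells. Plates were incubated 48 h at 30 °C in a moist, dark chamber and read at OD405. % inhibition = 100 − (CTW − SCW)/(GCW − SCW), in duplicate. For the clinical isolates, MIC80 and MIC50 are the lowest concentrations giving 80% and 50% inhibition.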

Candida albicans [2] = assay: Antifungal activity against Candida albicans ATCC 10231 at 7.8 ug/ml after 24 hrs; type: functional; details: ATCC 10231, 24 h
How it was run: (§2)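 C. albicans was grown in 96-well RPMI-1640 broth microdilution with compound wells diluted from DMSO stocks. Growth wells with matched DMSO and sterility wells were included. After 24 h at 30 °C in a moist, dark chamber, OD405 was read. % inhibition = 100 − (CTW − SCW)/(GCW − SCW) OD, done in duplicate.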

Candida albicans [3] = assay: Antifungal activity against Candida albicans CCC 129 after 48 hrs by broth microdilution technique; type: functional; details: CCC 129, 48 h
Cryptococcus neoformans [4] = assay: Antifungal activity against Cryptococcus neoformans IM 972751 after 48 hrs by broth microdilution technique; type: functional; details: IM 972751, 48 h; how it was run: as §1
Cryptococcus neoformans [5] = assay: Antifungal activity against Cryptococcus neoformans ATCC 32264 at 31.2 ug/ml after 48 hrs; type: functional; details: ATCC 32264, 48 h; how it was run: as §1
Candida albicans [6] = assay: Antifungal activity against Candida albicans ATCC 10231 at 31.2 ug/ml after 24 hrs; type: functional; details: ATCC 10231, 24 h; how it was run: as §2
Cryptococcus neoformans [7] = assay: Antifungal activity against Cryptococcus neoformans IM 983036 after 48 hrs by broth microdilution technique; type: functional; details: IM 983036, 48 h; how it was run: as §1
Candida albicans [8] = assay: Antifungal activity against Candida albicans ATCC 10231 after 48 hrs by broth microdilution technique; type: functional; details: ATCC 10231, 48 h
How it was run: (§3)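 Yeasts were tested by CLSI broth microdilution in RPMI-1640 buffered to pH 7.0 with MOPS, with compound from 250 down to 0.98 in DMSO stocks. Trays were held at 30 °C in a moist, dark chamber. MIC100, the lowest concentration giving total visual inhibition against the growth control, was read by eye at 48 h.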

Candida albicans [9] = assay: Antifungal activity against Candida albicans CCC 128 after 48 hrs by broth microdilution technique; type: functional; details: CCC 128, 48 h
Aspergillus flavus = assay: Antifungal activity against Aspergillus flavus ATCC 9170 after 48 hrs by broth microdilution technique; type: functional; details: ATCC 9170, 48 h
How it was run: (§4)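 Moulds and dermatophytes were run by CLSI broth microdilution in MOPS-buffered RPMI-1640 at pH 7.0. Aspergillus was incubated at 30 °C and dermatophytes at 28–30 °C, in a moist, dark chamber. MIC100, the lowest concentration with no visible growth, was read visually at a time set by growth of the control fungus.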

Aspergillus fumigatus = assay: Antifungal activity against Aspergillus fumigatus ATCC 26934 after 48 hrs by broth microdilution technique; type: functional; details: ATCC 26934, 48 h; how it was run: as §4
Saccharomyces cerevisiae = assay: Antifungal activity against Saccharomyces cerevisiae ATCC 9763 after 48 hrs by broth microdilution technique; type: functional; details: ATCC 9763, 48 h; how it was run: as §3
Cryptococcus neoformans [10] = assay: Antifungal activity against Cryptococcus neoformans ATCC 32264 at 15.6 ug/ml after 48 hrs; type: functional; details: ATCC 32264, 48 h; how it was run: as §1
Cryptococcus neoformans [11] = assay: Antifungal activity against Cryptococcus neoformans IM 042074 after 48 hrs by broth microdilution technique; type: functional; details: IM 042074, 48 h; how it was run: as §1
Cryptococcus neoformans [12] = assay: Antifungal activity against Cryptococcus neoformans IM 00319 after 48 hrs by broth microdilution technique; type: functional; details: IM 00319, 48 h; how it was run: as §1
Candida albicans [13] = assay: Antifungal activity against Candida albicans CCC 125 after 48 hrs by broth microdilution technique; type: functional; details: CCC 125, 48 h
Candida albicans [14] = assay: Antifungal activity against Candida albicans CCC 130 after 48 hrs by broth microdilution technique; type: functional; details: CCC 130, 48 h
Candida parapsilosis = assay: Antifungal activity against Candida parapsilosis CCC 124 after 48 hrs by broth microdilution technique; type: functional; details: Lodderomyces parapsilosis, CCC 124, 48 h
Candida albicans [15] = assay: Antifungal activity against Candida albicans CCC 126 after 48 hrs by broth microdilution technique; type: functional; details: CCC 126, 48 h
Candida tropicalis = assay: Antifungal activity against Candida tropicalis CCC 131 after 48 hrs by broth microdilution technique; type: functional; details: CCC 131, 48 h
Nakaseomyces glabratus = assay: Antifungal activity against Candida glabrata CCC 115 after 48 hrs by broth microdilution technique; type: functional; details: CCC 115, 48 h
Cryptococcus neoformans [16] = assay: Antifungal activity against Cryptococcus neoformans ATCC 32264 after 48 hrs by broth microdilution technique; type: functional; details: ATCC 32264, 48 h; how it was run: as §3
Candida albicans [17] = assay: Antifungal activity against Candida albicans CCC 130 after 24 hrs by broth microdilution technique; details: CCC 130, 24 h
Candida albicans [18] = assay: Antifungal activity against Candida albicans ATCC 10231 at 15.6 ug/ml after 24 hrs; type: functional; details: ATCC 10231, 24 h; how it was run: as §2
Pichia kudriavzevii = assay: Antifungal activity against Candida krusei CCC 117 after 48 hrs by broth microdilution technique; type: functional; details: CCC 117, 48 h
Nannizzia gypsea = assay: Antifungal activity against Microsporum gypseum CCC 115 after 48 hrs by broth microdilution technique; type: functional; details: CCC 115, 48 h; how it was run: as §4
Candida albicans [19] = assay: Antifungal activity against Candida albicans CCC 127 after 48 hrs by broth microdilution technique; type: functional; details: CCC 127, 48 h
[20] = test system: Trichophyton mentagrophytes; assay: Antifungal activity against Trichophyton mentagrophytes ATCC 9972 after 48 hrs by broth microdilution technique; type: functional; details: ATCC 9972, 48 h; how it was run: as §4
Aspergillus niger = assay: Antifungal activity against Aspergillus niger ATCC 9029 after 48 hrs by broth microdilution technique; type: functional; details: ATCC 9029, 48 h; how it was run: as §4
Cryptococcus neoformans [21] = assay: Antifungal activity against Cryptococcus neoformans IM 983040 after 48 hrs by broth microdilution technique; type: functional; details: IM 983040, 48 h; how it was run: as §1
Trichophyton rubrum = assay: Antifungal activity against Trichophyton rubrum CCC 113 after 48 hrs by broth microdilution technique; type: functional; details: CCC 113, 48 h

MIC50 (Cryptococcus neoformans [1]): 31.2 µg/mL (≈ 151 µM)
MIC80 (Cryptococcus neoformans [1]): 31.2 µg/mL (≈ 151 µM)
MIC50 (Candida albicans [3]): 7.8 µg/mL (≈ 37.8 µM)
MIC80 (Candida albicans [3]): 15.6 µg/mL (≈ 75.6 µM)
MIC50 (Cryptococcus neoformans [4]): 7.8 µg/mL (≈ 37.8 µM)
MIC80 (Cryptococcus neoformans [4]): 31.2 µg/mL (≈ 151 µM)
MIC50 (Cryptococcus neoformans [7]): 7.8 µg/mL (≈ 37.8 µM)
MIC80 (Cryptococcus neoformans [7]): 31.2 µg/mL (≈ 151 µM)
MIC (Candida albicans [8]): 62 µg/mL (≈ 301 µM)
MIC50 (Candida albicans [8]): 7.8 µg/mL (≈ 37.8 µM)
MIC80 (Candida albicans [8]): 15.6 µg/mL (≈ 75.6 µM)
MIC50 (Candida albicans [9]): 7.8 µg/mL (≈ 37.8 µM)
MIC80 (Candida albicans [9]): 15.6 µg/mL (≈ 75.6 µM)
MIC (Aspergillus flavus): 62 µg/mL (≈ 301 µM)
MIC (Aspergillus fumigatus): 62 µg/mL (≈ 301 µM)
MIC (Saccharomyces cerevisiae): 62 µg/mL (≈ 301 µM)
MIC50 (Cryptococcus neoformans [11]): 15.6 µg/mL (≈ 75.6 µM)
MIC80 (Cryptococcus neoformans [11]): 31.2 µg/mL (≈ 151 µM)
MIC50 (Cryptococcus neoformans [12]): 31.2 µg/mL (≈ 151 µM)
MIC80 (Cryptococcus neoformans [12]): 31.2 µg/mL (≈ 151 µM)
MIC50 (Candida albicans [13]): 15.6 µg/mL (≈ 75.6 µM)
MIC80 (Candida albicans [13]): 15.6 µg/mL (≈ 75.6 µM)
MIC80 (Candida albicans [14]): 31.2 µg/mL (≈ 151 µM)
MIC50 (Candida parapsilosis): 15.6 µg/mL (≈ 75.6 µM)
MIC80 (Candida parapsilosis): 31.2 µg/mL (≈ 151 µM)
MIC50 (Candida albicans [15]): 15.6 µg/mL (≈ 75.6 µM)
MIC80 (Candida albicans [15]): 31.2 µg/mL (≈ 151 µM)
MIC50 (Candida tropicalis): 15.6 µg/mL (≈ 75.6 µM)
MIC80 (Candida tropicalis): 31.2 µg/mL (≈ 151 µM)
MIC50 (Nakaseomyces glabratus): 15.6 µg/mL (≈ 75.6 µM)
MIC80 (Nakaseomyces glabratus): 15.6 µg/mL (≈ 75.6 µM)
MIC (Cryptococcus neoformans [16]): 62 µg/mL (≈ 301 µM)
MIC50 (Cryptococcus neoformans [16]): 15.6 µg/mL (≈ 75.6 µM)
MIC80 (Cryptococcus neoformans [16]): 15.6 µg/mL (≈ 75.6 µM)
MIC50 (Candida albicans [17]): 15.6 µg/mL (≈ 75.6 µM)
MIC50 (Pichia kudriavzevii): 31.2 µg/mL (≈ 151 µM)
MIC80 (Pichia kudriavzevii): 62.5 µg/mL (≈ 303 µM)
MIC (Nannizzia gypsea): 62 µg/mL (≈ 301 µM)
MIC50 (Candida albicans [19]): 7.8 µg/mL (≈ 37.8 µM)
MIC80 (Candida albicans [19]): 15.6 µg/mL (≈ 75.6 µM)
MIC [20]: 62 µg/mL (≈ 301 µM)
MIC (Aspergillus niger): 62 µg/mL (≈ 301 µM)
MIC50 (Cryptococcus neoformans [21]): 15.6 µg/mL (≈ 75.6 µM)
MIC80 (Cryptococcus neoformans [21]): 31.2 µg/mL (≈ 151 µM)
MIC (Trichophyton rubrum): 62 µg/mL (≈ 301 µM)
Compound: c1ccc2nc(-c3ccncc3)ccc2c1
inhibition at 7.8 µg/mL (Candida albicans [2]): 50%
inhibition at 31.2 µg/mL (Cryptococcus neoformans [5]): 80%
inhibition at 31.2 µg/mL (Candida albicans [6]): 80%
MFC (Candida albicans [8]): 250 µg/mL (≈ 1210 µM)
MFC (Aspergillus flavus): 125 µg/mL (≈ 606 µM)
MFC (Aspergillus fumigatus): 125 µg/mL (≈ 606 µM)
MFC (Saccharomyces cerevisiae): 250 µg/mL (≈ 1210 µM)
inhibition at 15.6 µg/mL (Cryptococcus neoformans [10]): 80%
MFC (Cryptococcus neoformans [16]): 125 µg/mL (≈ 606 µM)
inhibition at 15.6 µg/mL (Candida albicans [18]): 80%
MFC (Nannizzia gypsea): 62 µg/mL (≈ 301 µM)
MFC [20]: 62 µg/mL (≈ 301 µM)
MFC (Aspergillus niger): 125 µg/mL (≈ 606 µM)
MFC (Trichophyton rubrum): 62 µg/mL (≈ 301 µM)
